Data set [1] deals with Staphylococcus aureus. Nature of the data set: Bactericidal activity against methicillin-resistant Staphylococcus aureus USA300 up to 18 hrs by broth microdilution assay. The format is functional. The note with it: USA300, 18 h, read-out: MBC99.9.
The conditions of data set [2]: human, microsomes, 1 h, 0.1 µM.
The test system of data set [3] is Staphylococcus aureus. Nature of the data set: Antibacterial activity against methicillin-resistant Staphylococcus aureus USA300 after 20 hrs by broth microdilution assay. Type of data set: functional. The note with it: USA300, 20 h. A digest of the protocol: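 Broth microdilution per CLSI in cation-adjusted Mueller Hinton broth. Compounds serially diluted, in triplicate. Incubation at 37 °C for at least 20 hours. MIC taken as the lowest concentration with no visible bacterial growth.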

The values that follow come from ChEMBL document CHEMBL4196022, “Alkynyl-containing phenylthiazoles: Systemically active antibacterial agents effective against methicillin-resistant Staphylococcus aureus (MRSA)” (Eur J Med Chem, 2018).

Values after ≈ are worked out from the molar mass of the structure shown.

Take `C/C(=N\NC1=NCCN1)c1sc(-c2ccc(C#CC3CC3)cc2)nc1C`: in data set [1], the MBC was 16 µg/mL (≈ 44 µM). Besides, the CLH in data set [2] was less than 115.5 µL/min/mg. The compound further came in with an MIC in data set [3] of 8 µg/mL (≈ 22 µM).
